The list is not random: actives were taken first. Their share in the collection is about 4.3%.
STAT1 activator = increases IFN-gamma driven STAT1 reporter signal; NIH 3T3 STAT1-luciferase reporter, luminescence; 100% = IFN-gamma alone, no compound; activation (% of control), % at 5.5 µM; actives 2.6% (n = 200,000); AID 932;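 active = activation above the screen-wide mean activation plus 3 SD, cut at about 130% in these data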;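 note: raw ratio to IFN-gamma control signal so 100% means no change and 0% no light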
FLuc stim CS = firefly luciferase counter-screen for stimulation assays; ATPlite luciferase biochemical, luminescence, 10 min; 0 = ATP-free wells, 1 = DMSO control; activation factor at 10 µM; 200,000 tested, under 10 active;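 active = luciferase activation factor, scaled between plate controls, of at least 2 with compound at 10 µM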
Target sequence (P08659 whole entry, looked up): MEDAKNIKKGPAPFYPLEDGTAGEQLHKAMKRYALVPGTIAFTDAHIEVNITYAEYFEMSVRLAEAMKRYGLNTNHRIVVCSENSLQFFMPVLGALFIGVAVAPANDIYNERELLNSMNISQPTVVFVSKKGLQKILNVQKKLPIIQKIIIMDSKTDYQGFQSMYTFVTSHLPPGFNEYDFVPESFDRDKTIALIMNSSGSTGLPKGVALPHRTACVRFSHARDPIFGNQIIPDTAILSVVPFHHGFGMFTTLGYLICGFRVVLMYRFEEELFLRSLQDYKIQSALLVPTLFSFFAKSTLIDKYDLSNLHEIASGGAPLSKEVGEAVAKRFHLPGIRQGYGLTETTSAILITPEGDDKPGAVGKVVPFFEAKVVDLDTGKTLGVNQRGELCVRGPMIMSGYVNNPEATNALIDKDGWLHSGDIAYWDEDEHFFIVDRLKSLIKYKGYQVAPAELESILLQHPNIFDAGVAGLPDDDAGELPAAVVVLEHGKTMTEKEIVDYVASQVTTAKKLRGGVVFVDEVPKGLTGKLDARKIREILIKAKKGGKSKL
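Material: Luciferase/luciferin reagent mix; Doses: test compounds dosed from 2 mM stocks in 100% DMSO; Schedule: 10 min incubation after luciferase reagent addition, room temperature; Measured by: luminescence from luciferase reaction; Read-out: luminescence gain marking luciferase activators.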
SDO1 yeast rescue = compounds rescuing growth of sdo1-depleted yeast, bone marrow failure model; actives 0.21% (n = 140,000); S. cerevisiae sdo1-depleted JHY4D growth rescue, OD600 30 h; stronger effect = higher value; pdr5 snq2 efflux-pump mutant strain; AID 817; z-score at 10 µM;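 active = z-score above 3 at both the 24 hr and the 30 hr optical density reads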;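 note: z-score against mean and SD of all compound wells on the same plate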
NF-kB neuron act = NF-kB expression increase, human neuronal cells. NF-kB reporter expression; stronger effect = higher value. actives 1.6% (n = 190,000). fold change at 12.5 µM. AID 1239; in the data active = fold change above about 3.3
FLuc inh counter = inhibits firefly luciferase, flagging false hits in luciferase inhibition screens. P08659. ATPLite firefly luciferase biochemical luminescence, 10 min. AID 1006. actives 1.5% (n = 200,000). inhibition, % at 10 µM;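 active = inhibition above about 50% when tested at 10 µM, limit read from the data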
APP 5'UTR act = APP 5'UTR luciferase reporter activation. AID 1276. SH-SY5Y APP 5'UTR luciferase reporter, luminescence; zero percent = DMSO vehicle wells. actives 1% (n = 190,000). activation, % at 2 µM;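 active = activation above a set limit, based on mean plus 3 SD of controls, cut at about 140% in these data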
STAT1 act conf = confirmation of STAT1 signaling activators. shares compounds with STAT1 activator. NIH 3T3 STAT1-luciferase reporter, IFN-gamma potentiation, luminescence; 100% = IFN-gamma EC80 alone, no compound. activation (% of control), % at 5.7 µM. actives 97% (n = 1,200);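 active = activation above a set limit carried over from the earlier primary STAT1 screen, cut at about 140% in these data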;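 note: simple ratio to median IFN-gamma plus DMSO wells so 0% means no light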
NFkB act STAT1ct = activates NF-kappaB, counter-screen to STAT1 activators | shares compounds with STAT1 activator | actives 43% (n = 1,200) | HEK293T NF-kB luciferase reporter, TNF-alpha stimulated, luminescence; 100% = TNF-alpha with vehicle only | activation (% of control), % at 5.7 µM;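 active = activation above the mean of solvent-only control wells plus 3 SD, set per campaign, cut at about 130% in these data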;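 note: TNF-alpha given at a submaximal dose yielding about 80% of full reporter signal; values are well signal over median control so 100% means no change and 0% no light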
STAT3 act STAT1c = human STAT3 activation in STAT1 activator counter-screen; U3A cells STAT3-luciferase reporter, IL-6, luminescence; cells lack STAT1; 100 = IL-6 alone, no compound effect; shares compounds with STAT1 activator; AID 1316; activation (% of control), % at 5.7 µM; actives 46% (n = 1,200);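 active = activation above the solvent-only control well mean plus 3 SD, set per plate batch, cut at about 110% in these data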;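 note: 0% = no luminescence and 100% = median IL-6 plus DMSO wells; higher means more STAT3 reporter activation so hits are non-selective activators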
The depositor's hits bear a star; . = no result given; [ ] = remark or other dose.

SMILES	STAT1 activator	FLuc stim CS	SDO1 yeast rescue	NF-kB neuron act	FLuc inh counter	APP 5'UTR act	STAT1 act conf	NFkB act STAT1ct	STAT3 act STAT1c
COc1ccc(Nc2nc(-c3cccs3)cs2)c(OC)c1	163.9*	1	-0.23	7.03*	1.5	58.8	216.5*	139.1*	118.0*
CCOC(=O)C1(Cc2cccc(Cl)c2)CCCN(C(=O)C2CC2)C1 (configuration not stated)	109.0	1.1	.	1.2	-9.3	17.1	.	.	.
CCOC(=O)c1sc2nc(-c3ccccc3)ccc2c1N	173.8*	0.2	-0.23	2.25	82.1*	174.2*	271.6*	119.2	94.1
COCC(C)Nc1ncnc2c1cnn2-c1ccc(Cl)cc1 (configuration not stated)	163.2*	0.7	0.22[11.9 µM]	4.87*	32.9	180.2*	234.7*	141.5*	105.9
Cc1cccc(-c2cc(N)n(-c3ccccc3)n2)c1	173.9*	0.3	.	5.48*	72.5*	152.4*	185.2*	144.8*	112.8*
CC(=O)Nc1cccc(-c2csc(Nc3ccc(C)cn3)n2)c1	216.8*	0.3	-1.74	7.59*	70.7*	206.1*	329.1*	139.4*	99.2
CC(=O)Nc1ccc2c(c1)OCCO2	102.3	1.1	0.52	1.1	-6.4	1.9	.	.	.
O=C(Nc1nc2ccccc2s1)NC1CCCCC1	160.7*	0.5	.	9.2*	46.1	144.4*	226.3*	131.9	116.5*
O=C(N/N=C/c1ccc(Cl)cc1Cl)c1cccc(F)c1	160.5*	0.7	-0.49	1.63	25.8	127.0	212.0*	141.7*	106.8
COc1ccc(NC(=O)NCc2cccn2C)c(OC)c1	104.1	1	0.66	1.93	-0.2	.	.	.	.
O=C(Nc1nc2ccccc2s1)c1ccc(OCC2CCCO2)cc1 (configuration not stated)	177.4*	0.3	-1	1.58	73.7*	121.8	247.8*	102.7	96.7
CCCCn1cnc2c(sc3nc4c(cc32)CSC(C)(C)C4)c1=O	151.5*	0.7	0.45	3.27	30.8	166.4*	208.4*	134.3*	107.9
O=C(Nc1ccon1)c1ccc(OC2CCCC2)cc1	154.6*	0.4	0.19	4.48*	58.8*	92.9	166.3*	128.6	113.6*
Cc1ccc(N=Cc2ccc(N(C)C)cc2)cc1	100.0	0.9	0.42	1.23	5.1	-4.0	.	.	.
CC(C)(C)c1ccc(NC(=O)Nc2ccc(F)cc2)cc1	175.5*	0.6	.	4.18*	36.3	162.0*	212.6*	137.8*	126.2*
CC(C)C(=O)Nc1sc2c(c1C#N)CCCCC2	110.4	1	-0.17	1.55	4.4	-7.3	.	.	.
O=C(Oc1cccc(NC(=O)c2ccccc2Cl)c1)c1ccc([N+](=O)[O-])cc1	92.0	1.1	-1.62	1.93	-8.0	16.9	.	.	.
COc1cccc(-c2cc(C(=O)N3CCN(C(c4ccccc4)c4ccccc4)CC3)no2)c1	98.4	1.1	-0.1	1.17	-6.3	12.7	.	.	.
C/C(=N\NC(=O)c1ccc(Br)cc1)c1ccccc1	158.7*	0.5	0.8	5.69*	49.9	96.8	194.9*	128.0	109.5
CCc1ccccc1NC(=O)Nc1ccc2c(c1)OCO2	108.4	0.9	.	1.3	5.4	12.0	.	.	.
COc1ccc(/C(C)=N/Nc2ccc(C(=O)O)cc2)cc1OC	156.6*	0.9	-0.04	5.97*	9.4	158.4*	189.8*	120.2	119.2*
COc1ccc(C2=NCN(c3ccc(C)cc3)C(=S)N2)cc1	113.0	1.1	-0.12	1.75	-5.4	53.5	.	.	.
O=S(=O)(c1ccc(F)cc1)N1CCN(c2ccc(-c3ccccc3)nn2)CC1	89.9	1.1	.	1.16	-8.2	-2.0	.	.	.
CN=C1NN=C(c2cc(C)n(-c3c(C)n(C)n(-c4ccccc4)c3=O)c2C)CS1	100.2	1	0.55	1.1	3.9	2.7	.	.	.
S=C(Nc1ccc(Cl)cc1)c1nc2ccccc2[nH]1	167.3*	0.3	-1.51	2.49	66.3*	.	191.7*	134.4*	101.7
SMILES	STAT1 activator	FLuc stim CS	SDO1 yeast rescue	NF-kB neuron act	FLuc inh counter	APP 5'UTR act	STAT1 act conf	NFkB act STAT1ct	STAT3 act STAT1c
O=C(O)c1ccc(N/N=C/C=C/c2ccccc2[N+](=O)[O-])cc1	163.3*	1	.	0.87	0.9	112.9	177.3*	139.3*	129.2*
O=C(NC(=S)Nc1ccccn1)c1ccc([N+](=O)[O-])cc1	181.8*	0.4	0.26	2.08	59.4*	127.4	191.2*	128.0	107.3
O=C(Nc1ccc2c(c1)OCCO2)c1c(F)c(F)c(F)c(F)c1F	99.1	1	0.36	1.03	-4.0	.	.	.	.
CCOc1ccc(Br)cc1S(=O)(=O)Nc1ccc(NC(=O)c2ccccc2F)cc1	103.3	1.1	-0.56	1.03	-5.0	-1.0	.	.	.
CN(C)c1ccc(NC(=O)C2CCCN(S(=O)(=O)c3ccccc3)C2)cc1 (configuration not stated)	98.3	1	.	0.93	-1.1	36.1	.	.	.
C=CC[N+](C)(C)CCN1C(=O)C2C(c3ccccc3)C=CC(c3ccccc3)C2C1=O (configuration not stated)	105.5	1.1	.	1.03	-8.0	-4.4	.	.	.
NC(=O)C1CCN(C(=O)c2ccc3c(=O)n(Cc4ccco4)c(SCC(=O)c4ccc(F)cc4)nc3c2)CC1	95.7	1	.	1.22	2.9	6.5	.	.	.
Cc1cccc(-n2ncc3c(NC4CCCCC4)ncnc32)c1	167.5*	0.3	-0.81	7.18*	69.9*	180.3*	239.1*	138.3*	102.3
N/C(=N\OC(=O)Cc1cccs1)c1cccc([N+](=O)[O-])c1	114.5	1	0.26	1.56	2.8	4.1	.	.	.
O=C(Nc1ccc(N2CCOCC2)c(Cl)c1)c1cccc(F)c1	185.4*	0.8	0.33	5.53*	16.0	109.2	193.4*	134.9*	117.7*
O=C(c1ccccc1)c1ccc(N2CCCC2)cc1	150.9*	0.7	-1.11	1.94	27.8	45.6	143.3*	115.9	101.3
Cc1ccc(SCc2nc(-c3ccncc3)no2)cc1	108.9	1	-1.26	1.46	1.8	2.8	.	.	.
Cc1ccsc1/C=N\NC(=O)c1cc(C(C)(C)C)[nH]n1	156.0*	0.8	.	2.17	19.6	84.6	171.3*	128.6	117.5*
C/C(=N\NC(=O)c1nn(C)cc1Br)c1ccncc1	113.2	0.9	0.48	1.28	5.0	-2.3	.	.	.
CC1=NC(=O)C(N=Nc2ccccc2C(=O)O)N1c1ccccc1 (configuration not stated)	38.5	0.9	.	0.86	10.3	9.7	.	.	.
O=C(/C=C/c1ccc(F)cc1)Nc1nc2ccccc2[nH]1	153.7*	0.8	0.37	1.87	22.0	160.8*	188.7*	118.9	90.7
